Data from PMC4609241 (Molecular imaging and biology : MIB : the official …, 2015).
Where two headings read alike, the source gives them in different places.

How the values were obtained:
Format in all cases: in vivo, mouse
[1] = test system: U87 MG tumor; experiment: Autoradiography of resected tissues
How it was run: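 U87 MG tumour-bearing mice got the 18F-labelled fluorescent PARP1 tracer alone, or the tracer 30 min after Olaparib as a blocking agent. Tumour, brain and muscle were resected, and tumour slices were imaged by autoradiography beside H&E staining. Tissue/muscle ratios were calculated for tumours and brains in the non-blocked and blocked groups.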

[2] = test system: U87 MG glioblastoma xenografts; experiment: Small animal PET imaging of U87 MG glioblastoma xenografts
How it was run: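 Mice carrying U87 MG xenografts in the right shoulder were given 100–200 μl tracer (80–160 mCi/μmol), e.g. 200 μCi in 100 μl 15 % PEG300/85 % 0.9 % saline. PET/CT gave coronal and axial reconstructions, and tumour uptake and SUV were derived. Blocked mice were pre-injected with a 50-fold excess of Olaparib (3.7 μmol in 100 μl of the same vehicle).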

[3] = test system: U87 MG glioblastoma xenografts; experiment: Biodistribution study in tumor xenograft mice
How it was run: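 Tumour xenograft mice were injected with the tracer, with or without Olaparib pre-injection. Mice were euthanized at 90 min p.i. and organ radioactivity was counted, expressed as %ID/g (n = 4, mean ± SD). Tumour-to-non-target tissue ratios, including tumour/brain and tumour/muscle, were calculated.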

[4] = Ex vivo blood half-life; conditions: tail vein injection, 27 μCi, 100 μl
How it was run: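 For blood clearance, the tracer was given by tail vein. Blood was collected at 5, 15, 30, 60 and 120 min, weighed and γ-counted, and expressed as %IA/g (n = 4). A weighted t1/2 was derived.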

[5] = test system: U87 MG tumor; conditions: for Tumor to brain ratio: ex vivo
[6] = blocked, pre-injection of Olaparib

With `CC1=CC(C)=[N+]2C1=Cc1ccc(CCC(=O)N3CCN(C(=O)c4cc(Cc5n[nH]c(=O)c6ccccc56)ccc4F)CC3)n1[B-]2(F)[18F]` (stereo not drawn) [[^18F]PARPi-FL] the “Lowering of tumor to muscle ratio by blocking” value ([1]; Olaparib blocking) was “approximately 66%”, the “Overall reduction of tumor uptake in blocked mice (autoradiography)” value ([1]; Olaparib injected 30 min before tracer) was 80±12% and the “Brain to muscle ratio (autoradiography)” value ([1]; Olaparib-blocked mice) was 1.02±0.22. For the same compound, the “Tumor to muscle ratio (autoradiography)” value ([1]; Olaparib-blocked mice) was 2.6±1.6, the “Brain to muscle ratio (autoradiography)” value ([1]; non-blocked mice) was 0.87± 0.48 and the “Tumor to muscle ratio (autoradiography)” value ([1]; non-blocked mice) was 7.5±0.9. The “Organ uptake / excretion seen by PET” value ([2]; PET imaging) was “high uptake in the liver and in the intestinal tract”, the “Standardized uptake value (SUV) in U87 MG tumors” value ([2]; non-blocked) was 1.10±0.53 and the “Uptake in U87 MG tumors” value ([2]; non-blocked) was 0.78±0.1. For the same compound, the “Standardized uptake value (SUV) in U87 MG tumors” value ([2]; pre-injection of an excess of Olaparib (50-fold)) was 0.10±0.06, the “Tumor to muscle ratio” value ([3]; 90 min post injection) was 4±0.6 and the “Metabolic stability in vivo (defluorination)” value ([3]; U87 MG xenograft-bearing mice, bone uptake) was “quick metabolic defluorination”. For the same compound, the “Tumor to brain tissue ratio” value ([3]; biodistribution) was 12±2.1, the “Reduction of uptake in blocked U87 MG tumors” value ([3]; blocked U87 MG tumors) was 84% and the Kidneys uptake [3, 6] was 0.4±0.1 %ID/g. It also gave a Liver uptake [3, 6] of 2.02± 0.2 %ID/g, a Kidneys uptake ([3]; non-blocked) of 0.7±0.1 %ID/g and a Liver uptake ([3]; non-blocked) of 3.8±0.4 %ID/g. For the same compound, the Tumor uptake ([3]; positive control group (non-blocked), 90 min p.i.) was 0.78±0.1 %ID/g, the “Blood half-life, weighted t1/2” value [4] was 15.6 min and the “Reduction of tumor uptake in Olaparib-blocked organs” value ([5]; autoradiography) was 66±9%. For the same compound, the “Tumor to brain ratio” value ([5]; autoradiography) was “ninefold”, the “Reduction of tumor uptake in Olaparib-blocked organs” value ([5]; surface fluorescence imaging) was 74±12% and the “Tumor to brain ratio” value ([5]; surface fluorescence imaging) was “sevenfold”.
